According to ChEMBL document CHEMBL1123882, “Potential antitumor agents. 51. Synthesis and antitumor activity of substituted phenazine-1-carboxamides” (J Med Chem, 1987):

What was measured:
[1] = Lipophilicity (HPLC); assay type: physicochemical
L1210 = assay: Nanomolar concentration required to reduce the growth of L1210 cells in culture to 50% of control values after 70 h (in vitro); assay type: functional, cell-based; details: Mus musculus, L1210, 70 h
Summary of the method: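 L1210 cells were grown in culture with drug for 70 h. IC50 is the drug concentration (nM) reducing growth to 50% of control values.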

[2] = test system: Lewis lung carcinoma cell line; assay: Average increase in life span of treated animals over control groups of tumor-bearing untreated animals when given at optimal dose;NA means no significant activity (in vivo); assay type: functional, organism-based; details: Mus musculus
Summary of the method: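 Mice received drug ip as a solution in 0.1 mL 30% v/v EtOH/water at the optimal dose. For P388, 10^6 cells were inoculated ip and drug given on days 1, 5 and 9. For LL, 10^6 cells were inoculated iv and drug given on days 5, 9 and 13. ILS is the mean life-span increase over untreated tumor-bearing controls, significant above 20% (P388) or 40% (LL). Groups were of six. NA means no significant activity up to acutely toxic doses.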

P388 [3] = assay: Optimal dose in mg/kg administered intraperitoneally on days 1,5 and 9 required to inhibit the growth of P388 leukemia cells was determined (in vivo); assay type: functional, Mus musculus
Summary of the method: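 Mice were inoculated ip with 10^6 P388 cells. Drug was given ip as a solution in 0.1 mL 30% v/v EtOH/water on days 1, 5 and 9. The optimal dose (mg/kg per day) is the one giving maximal increase in life span; survivors were scored at 50 days, in groups of six.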

P388 [4] = assay: (§1) Average increase in life span of treated animals over control groups of tumor-bearing untreated animals when given at optimal dose (in vivo); assay type: functional, Mus musculus
Summary of the method: (§2)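 Mice inoculated ip with 10^6 P388 cells (drug ip on days 1, 5, 9) or iv with 10^6 Lewis lung cells (drug ip on days 5, 9, 13). Drug given as a solution in 0.1 mL 30% v/v EtOH/water, in mg/kg per day. Value is the average life-span increase versus untreated tumor-bearing controls at the optimal dose. Significance thresholds: ILS >20% (P388), >40% (LL). Groups of six.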

[5] = test system: Lewis lung carcinoma cell line; assay: (§3) Optimal dose required after intraperitoneal administration on days 5,9 and 13 to inhibit the growth of lewis lung carcinoma (LL) cells was determined (in vivo); assay type: functional, Mus musculus
Summary of the method: (§4)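 Mice were inoculated iv with 10^6 Lewis lung cells. Drug was given ip in 0.1 mL 30% v/v EtOH/water on days 5, 9 and 13. The optimal dose (mg/kg per day) is the one giving maximal increase in life span; survivors were scored at 60 days, in groups of six.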

[6] = as §1; assay type: functional, Mus musculus; summary of the method: as §2
[7] = as §3; assay type: functional, Mus musculus; summary of the method: as §4

Row | Compound | Rm [1] | IC50 (L1210) | ILS max [2] | OD (P388 [3]) | ILS max (P388 [4]) | OD [5] | ILS max [6] | OD [7]
1 | CN(C)CCCCNC(=O)c1cccc2nc3ccccc3nc12 | -0.11 | 1.17 µM | Not significant | 150 mg/kg/day | 49 | 225 mg/kg/day |  | 
2 | CN(C)CCNC(=O)c1cccc2c1nc1ccccc1[n+]2[O-] | -0.58 | 3 µM |  | 150 mg/kg/day | 81 |  | 51 | 150 mg/kg/day
